# System: Fibroblast
# Test: Multiplex assay against human fibroblast
# Type: toxicity, cell-based
# Outline: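 Per cents of healthy-nucleus cells form the tubulin, mitochondrial-mass and membrane-permeability phenotype values. Live cells were stained at seeding with Hoechst33342, BioTracker Green Microtubule Cytoskeleton Dye, MitoTracker Red and Annexin V Alexa Fluor 680. After compound addition they were imaged on a CQ1 microscope at 37°C and 5% CO2, and CellPathfinder machine-learning gating split them into Hoechst high-intensity objects or normal cells, normal cells into healthy, pyknosed or fragmented nuclei, and pyknosed cells into mitotic or apoptotic.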
# [1] = 12 h, 1 µM, compound concentration 1 uM, replicate 1
# [2] = 12 h, 1 µM, compound concentration 1 uM, replicate 2
# [3] = 12 h, 10 µM, compound concentration 10 uM, replicate 1
# [4] = 12 h, 10 µM, compound concentration 10 uM, replicate 2
# [5] = 24 h, 1 µM, compound concentration 1 uM, replicate 1
# [6] = 24 h, 1 µM, compound concentration 1 uM, replicate 2
# [7] = 24 h, 10 µM, compound concentration 10 uM, replicate 1
# [8] = 24 h, 10 µM, compound concentration 10 uM, replicate 2
# [9] = 48 h, 1 µM, compound concentration 1 uM, replicate 1
# [10] = 48 h, 1 µM, compound concentration 1 uM, replicate 2
# [11] = 48 h, 10 µM, compound concentration 10 uM, replicate 1
# [12] = 48 h, 10 µM, compound concentration 10 uM, replicate 2
smiles,measurement,setting,value
COc1cc2nc(N3CCN(C(=O)c4ccco4)CC3)nc(N)c2cc1OC.Cl [PRAZOSIN HYDROCHLORIDE],Population Apoptotic (%),[1],38%
same,Population Fragmented Nuclei (%),[1],22%
same,Population Healthy Nuclei (%),[1],57%
same,Population Hoechst High Intensity Objects (%),[1],1%
same,Population Membrane Permeable-Phenotype (%),[1],1%
same,Population Mitochondria Different-Phenotype (%),[1],1%
same,Population Mitotic Cells (%),[1],61%
same,Population Normal (%),[1],98%
same,Population Pyknosed Nuclei (%),[1],19%
same,Population Tubulin-Different-Phenotype (%),[1],26%
same,Total Cell Count,[1],174
same,Population Apoptotic (%),[2],49%
same,Population Fragmented Nuclei (%),[2],20%
same,Population Healthy Nuclei (%),[2],52%
same,Population Hoechst High Intensity Objects (%),[2],4%
same,Population Membrane Permeable-Phenotype (%),[2],5%
same,Population Mitochondria Different-Phenotype (%),[2],7%
same,Population Mitotic Cells (%),[2],50%
same,Population Normal (%),[2],95%
same,Population Pyknosed Nuclei (%),[2],27%
same,Population Tubulin-Different-Phenotype (%),[2],46%
same,Total Cell Count,[2],194
same,Population Apoptotic (%),[3],44%
same,Population Fragmented Nuclei (%),[3],23%
same,Population Healthy Nuclei (%),[3],64%
same,Population Hoechst High Intensity Objects (%),[3],1%
same,Population Membrane Permeable-Phenotype (%),[3],0%
same,Population Mitochondria Different-Phenotype (%),[3],7%
same,Population Mitotic Cells (%),[3],56%
same,Population Normal (%),[3],98%
same,Population Pyknosed Nuclei (%),[3],12%
same,Population Tubulin-Different-Phenotype (%),[3],49%
same,Total Cell Count,[3],198
same,Population Apoptotic (%),[4],31%
same,Population Fragmented Nuclei (%),[4],35%
same,Population Healthy Nuclei (%),[4],42%
same,Population Hoechst High Intensity Objects (%),[4],5%
same,Population Membrane Permeable-Phenotype (%),[4],9%
same,Population Mitochondria Different-Phenotype (%),[4],3%
same,Population Mitotic Cells (%),[4],68%
same,Population Normal (%),[4],94%
same,Population Pyknosed Nuclei (%),[4],21%
same,Population Tubulin-Different-Phenotype (%),[4],65%
same,Total Cell Count,[4],155
same,Population Apoptotic (%),[5],50%
same,Population Fragmented Nuclei (%),[5],20%
same,Population Healthy Nuclei (%),[5],63%
same,Population Hoechst High Intensity Objects (%),[5],2%
same,Population Membrane Permeable-Phenotype (%),[5],0%
same,Population Mitochondria Different-Phenotype (%),[5],2%
same,Population Mitotic Cells (%),[5],50%
same,Population Normal (%),[5],97%
same,Population Pyknosed Nuclei (%),[5],15%
same,Population Tubulin-Different-Phenotype (%),[5],28%
same,Total Cell Count,[5],181
same,Population Apoptotic (%),[6],45%
same,Population Healthy Nuclei (%),[6],57%
same,Population Hoechst High Intensity Objects (%),[6],7%
same,Population Membrane Permeable-Phenotype (%),[6],12%
same,Population Mitochondria Different-Phenotype (%),[6],3%
same,Population Mitotic Cells (%),[6],54%
same,Population Normal (%),[6],92%
same,Population Pyknosed Nuclei (%),[6],21%
same,Population Tubulin-Different-Phenotype (%),[6],58%
same,Total Cell Count,[6],185
same,Population Apoptotic (%),[7],46%
same,Population Fragmented Nuclei (%),[7],23%
same,Population Healthy Nuclei (%),[7],69%
same,Population Hoechst High Intensity Objects (%),[7],3%
same,Population Membrane Permeable-Phenotype (%),[7],0%
same,Population Mitochondria Different-Phenotype (%),[7],6%
same,Population Mitotic Cells (%),[7],53%
same,Population Normal (%),[7],96%
same,Population Pyknosed Nuclei (%),[7],6%
same,Population Tubulin-Different-Phenotype (%),[7],45%
same,Total Cell Count,[7],201
same,Population Apoptotic (%),[8],61%
same,Population Fragmented Nuclei (%),[8],35%
same,Population Healthy Nuclei (%),[8],49%
same,Population Hoechst High Intensity Objects (%),[8],7%
same,Population Membrane Permeable-Phenotype (%),[8],10%
same,Population Mitochondria Different-Phenotype (%),[8],11%
same,Population Mitotic Cells (%),[8],38%
same,Population Normal (%),[8],92%
same,Population Pyknosed Nuclei (%),[8],15%
same,Population Tubulin-Different-Phenotype (%),[8],73%
same,Total Cell Count,[8],152
same,Population Apoptotic (%),[9],52%
same,Population Fragmented Nuclei (%),[9],24%
same,Population Healthy Nuclei (%),[9],62%
same,Population Hoechst High Intensity Objects (%),[9],3%
same,Population Membrane Permeable-Phenotype (%),[9],0%
same,Population Mitochondria Different-Phenotype (%),[9],1%
same,Population Mitotic Cells (%),[9],47%
same,Population Normal (%),[9],96%
same,Population Pyknosed Nuclei (%),[9],13%
same,Population Tubulin-Different-Phenotype (%),[9],22%
same,Total Cell Count,[9],182
same,Population Apoptotic (%),[10],66%
same,Population Fragmented Nuclei (%),[10],29%
same,Population Healthy Nuclei (%),[10],56%
same,Population Membrane Permeable-Phenotype (%),[10],8%
same,Population Mitochondria Different-Phenotype (%),[10],6%
same,Population Mitotic Cells (%),[10],33%
same,Population Pyknosed Nuclei (%),[10],14%
same,Population Tubulin-Different-Phenotype (%),[10],57%
same,Total Cell Count,[10],197
same,Population Apoptotic (%),[11],66%
same,Population Fragmented Nuclei (%),[11],25%
same,Population Healthy Nuclei (%),[11],68%
same,Population Hoechst High Intensity Objects (%),[11],1%
same,Population Membrane Permeable-Phenotype (%),[11],0%
same,Population Mitochondria Different-Phenotype (%),[11],4%
same,Population Mitotic Cells (%),[11],33%
same,Population Normal (%),[11],98%
same,Population Pyknosed Nuclei (%),[11],6%
same,Population Tubulin-Different-Phenotype (%),[11],32%
same,Total Cell Count,[11],201
same,Population Apoptotic (%),[12],46%
same,Population Fragmented Nuclei (%),[12],42%
same,Population Healthy Nuclei (%),[12],49%
same,Population Hoechst High Intensity Objects (%),[12],5%
same,Population Membrane Permeable-Phenotype (%),[12],5%
same,Population Mitochondria Different-Phenotype (%),[12],5%
same,Population Mitotic Cells (%),[12],53%
same,Population Normal (%),[12],94%
same,Population Pyknosed Nuclei (%),[12],8%
same,Population Tubulin-Different-Phenotype (%),[12],48%
same,Total Cell Count,[12],170

# Source: ChEMBL document CHEMBL5058577, “EUbOPEN Chemogenomics Library 2 (Multiplex)” (2022)
